Results reported in publication PMC7649717 (Analytical chemistry, 2020).
Positions count from the first letter of the chain named.

Key:
Assay in all cases: isothermal titration calorimetry
Conditions in all cases: PBS, 298 K, 30 μM protein; GFP fusion
[1] = molecular target: T1, GFP-RBP(L19A); ribose binding protein (RBP) (Escherichia coli, UniProt P02925, L44A/Q260A)
T1 sequence (P02925 26-296 L44A/Q260A): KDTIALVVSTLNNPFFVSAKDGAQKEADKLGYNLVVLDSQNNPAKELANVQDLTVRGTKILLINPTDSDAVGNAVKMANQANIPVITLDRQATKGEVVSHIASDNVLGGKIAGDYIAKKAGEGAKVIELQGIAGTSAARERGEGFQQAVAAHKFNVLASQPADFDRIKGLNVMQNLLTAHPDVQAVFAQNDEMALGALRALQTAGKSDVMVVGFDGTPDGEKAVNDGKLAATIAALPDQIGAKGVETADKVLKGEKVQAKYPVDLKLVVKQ

[2] = molecular target: T2, GFP-RBP(L19A); ribose binding protein (RBP) (Escherichia coli, UniProt P02925, L44A)
T2 sequence (P02925 26-296 L44A): T1 sequence (P02925 26-296 L44A/Q260A) with A235Q
Method in brief: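 GFP-RBP(L19A) expressed in E. coli BL21(DE3) and Ni-affinity purified with on-column 8 M urea unfolding and refolding to strip endogenous ribose, then size-exclusion in PBS. ITC at 298 K: cell held 30 μM protein in PBS against a deionized water reference; ribose at 10x protein concentration in PBS. Kd came from nonlinear regression fits of the binding isotherms.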

[3] = molecular target: T3, GFP-RBP(L19A); ribose binding protein (RBP) (Escherichia coli, UniProt P02925, L44A/T160A/Q260A)
T3 sequence (P02925 26-296 L44A/T160A/Q260A): T1 sequence (P02925 26-296 L44A/Q260A) with T135A

With `OC1OC[C@@H](O)[C@@H](O)[C@H]1O` (stereo partly drawn) [ribose] as the compound, how does the Kd [1] read?
Its Kd is 10 µM.

What about the Kd [2] of the same compound?
The Kd was 0.3 ± 0.1 µM.

And the Kd [3]?
Its Kd is 130 µM.
